ChEMBL document CHEMBL3864121, “Development of ebsulfur analogues as potent antibacterials against methicillin-resistant Staphylococcus aureus” (Bioorg Med Chem, 2016)
Values after ≈ are worked out from the molar mass of the structure shown. Active and inactive are the calls of the source. The calls are words filed in the database; no cut-off is given here.

Key:
Type in all cases: functional
Enterococcus faecalis [1] = experiment: Antibacterial activity against Enterococcus faecalis ATCC 49533 measured after overnight incubation by broth double-dilution method
Summary of the method: (§1)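 MIC by broth double-dilution in Mueller-Hinton medium. Re-testing at the time-kill inoculum used 1×10^6 CFU/mL.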

Enterococcus = experiment: Antibacterial activity against Vancomycin-resistant Enterococcus measured after overnight incubation by broth double-dilution method
Summary of the method: (§2)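 MIC by broth double-dilution in liquid Mueller-Hinton medium. Values are reported in µg/mL.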

Staphylococcus aureus [2] = experiment: Antibacterial activity against methicillin-resistant Staphylococcus aureus USA200 measured after overnight incubation by broth double-dilution method; summary of the method: as §2
Staphylococcus aureus [3] = experiment: Antibacterial activity against methicillin-resistant Staphylococcus aureus USA600 measured after overnight incubation by broth double-dilution method; summary of the method: as §2
Staphylococcus aureus [4] = experiment: Antibacterial activity against methicillin-resistant Staphylococcus aureus G6 measured after overnight incubation by broth double-dilution method; summary of the method: as §2
Staphylococcus aureus [5] = experiment: Antibacterial activity against methicillin-resistant Staphylococcus aureus USA100 measured after overnight incubation by broth double-dilution method; summary of the method: as §2
Staphylococcus aureus [6] = experiment: Antibacterial activity against methicillin-resistant Staphylococcus aureus C19 measured after overnight incubation by broth double-dilution method; summary of the method: as §2
Listeria monocytogenes = experiment: Antibacterial activity against Listeria monocytogenes ATCC 19115 measured after overnight incubation by broth double-dilution method; summary of the method: as §1
Staphylococcus aureus [7] = experiment: Antibacterial activity against methicillin-resistant Staphylococcus aureus 2 measured after overnight incubation by broth double-dilution method; summary of the method: as §2
Staphylococcus aureus [8] = experiment: Antibacterial activity against methicillin-resistant Staphylococcus aureus C14 measured after overnight incubation by broth double-dilution method; summary of the method: as §2
Staphylococcus aureus [9] = experiment: Antibacterial activity against methicillin-resistant Staphylococcus aureus NRS4 measured after overnight incubation by broth double-dilution method; summary of the method: as §2
Staphylococcus aureus [10] = experiment: Antibacterial activity against methicillin-resistant Staphylococcus aureus C2 measured after overnight incubation by broth double-dilution method; summary of the method: as §2
Staphylococcus aureus [11] = experiment: Antibacterial activity against methicillin-sensitive Staphylococcus aureus ATCC 29213 measured after overnight incubation by broth double-dilution method; summary of the method: as §2
Staphylococcus aureus [12] = experiment: Antibacterial activity against methicillin-resistant Staphylococcus aureus C16 measured after overnight incubation by broth double-dilution method; summary of the method: as §2
Staphylococcus aureus [13] = experiment: Antibacterial activity against methicillin-resistant Staphylococcus aureus S24 measured after overnight incubation by broth double-dilution method; summary of the method: as §2
Staphylococcus aureus [14] = experiment: Antibacterial activity against methicillin-resistant Staphylococcus aureus C1 measured after overnight incubation by broth double-dilution method; summary of the method: as §2
Enterococcus faecium = experiment: Antibacterial activity against Enterococcus faecium BM4105-RF measured after overnight incubation by broth double-dilution method; summary of the method: as §2
Staphylococcus aureus [15] = experiment: Antibacterial activity against methicillin-resistant Staphylococcus aureus S17 measured after overnight incubation by broth double-dilution method; summary of the method: as §2
Staphylococcus aureus [16] = experiment: Antibacterial activity against methicillin-resistant Staphylococcus aureus NRS77 measured after overnight incubation by broth double-dilution method; summary of the method: as §2
Staphylococcus aureus [17] = experiment: Antibacterial activity against methicillin-resistant Staphylococcus aureus G1 measured after overnight incubation by broth double-dilution method; summary of the method: as §2
Staphylococcus aureus [18] = experiment: Antibacterial activity against methicillin-resistant Staphylococcus aureus S14 measured after overnight incubation by broth double-dilution method; summary of the method: as §2
Staphylococcus aureus [19] = experiment: Antibacterial activity against methicillin-resistant Staphylococcus aureus G14 measured after overnight incubation by broth double-dilution method; summary of the method: as §2
Staphylococcus aureus [20] = experiment: Antibacterial activity against methicillin-resistant Staphylococcus aureus C7 measured after overnight incubation by broth double-dilution method; summary of the method: as §2
Staphylococcus aureus [21] = experiment: Antibacterial activity against methicillin-resistant Staphylococcus aureus NRS51 measured after overnight incubation by broth double-dilution method; summary of the method: as §2
Staphylococcus aureus [22] = experiment: Antibacterial activity against methicillin-resistant Staphylococcus aureus S22 using 1 10^6CFU/ml measured after overnight incubation by broth double-dilution method
Staphylococcus aureus [23] = experiment: Antibacterial activity against methicillin-resistant Staphylococcus aureus BRS3 measured after overnight incubation by broth double-dilution method; summary of the method: as §2
Staphylococcus aureus [24] = experiment: Antibacterial activity against methicillin-resistant Staphylococcus aureus S22 measured after overnight incubation by broth double-dilution method; summary of the method: as §2
Staphylococcus aureus [25] = experiment: Antibacterial activity against methicillin-sensitive Staphylococcus aureus ATCC 6538 measured after overnight incubation by broth double-dilution method; summary of the method: as §2
Staphylococcus aureus [26] = experiment: Antibacterial activity against methicillin-resistant Staphylococcus aureus USA300 measured after overnight incubation by broth double-dilution method; summary of the method: as §2
[27] = system: Staphylococcus epidermidis; experiment: Antibacterial activity against Staphylococcus epidermidis ATCC 35984 measured after overnight incubation by broth double-dilution method; conditions: RP62A; summary of the method: as §1
Staphylococcus aureus [28] = experiment: Antibacterial activity against methicillin-sensitive Staphylococcus aureus ATCC 25923 measured after overnight incubation by broth double-dilution method; summary of the method: as §2
Staphylococcus aureus [29] = experiment: Antibacterial activity against methicillin-resistant Staphylococcus aureus G12 measured after overnight incubation by broth double-dilution method; summary of the method: as §2
Staphylococcus aureus [30] = experiment: Antibacterial activity against methicillin-resistant Staphylococcus aureus ATCC 33591 measured after overnight incubation by broth double-dilution method; summary of the method: as §2
Enterococcus faecalis [31] = experiment: Antibacterial activity against Enterococcus faecalis ATCC 29212 measured after overnight incubation by broth double-dilution method; summary of the method: as §1
Staphylococcus aureus [32] = experiment: Antibacterial activity against methicillin-resistant Staphylococcus aureus 1 measured after overnight incubation by broth double-dilution method; summary of the method: as §2
[33] = system: Mycolicibacterium smegmatis; experiment: Antibacterial activity against Mycobacterium smegmatis MC2-155 measured after overnight incubation by broth double-dilution method; conditions: str. MC2 155; summary of the method: as §2

| SMILES | MIC (Enterococcus faecalis [1]) [mg/L] | MIC (Enterococcus) [mg/L] | MIC (Staphylococcus aureus [2]) [mg/L] | MIC (Staphylococcus aureus [3]) [mg/L] | MIC (Staphylococcus aureus [4]) [mg/L] | MIC (Staphylococcus aureus [5]) [mg/L] | MIC (Staphylococcus aureus [6]) [mg/L] | MIC (Listeria monocytogenes) [mg/L] | MIC (Staphylococcus aureus [7]) [mg/L] | MIC (Staphylococcus aureus [8]) [mg/L] | MIC (Staphylococcus aureus [9]) [mg/L] | MIC (Staphylococcus aureus [10]) [mg/L] | MIC (Staphylococcus aureus [11]) [mg/L] | MIC (Staphylococcus aureus [12]) [mg/L] | MIC (Staphylococcus aureus [13]) [mg/L] | MIC (Staphylococcus aureus [14]) [mg/L] | MIC (Enterococcus faecium) [mg/L] | MIC (Staphylococcus aureus [15]) [mg/L] | MIC (Staphylococcus aureus [16]) [mg/L] | MIC (Staphylococcus aureus [17]) [mg/L] | further results |
| --- | --- | --- | --- | --- | --- | --- | --- | --- | --- | --- | --- | --- | --- | --- | --- | --- | --- | --- | --- | --- | --- |
| CCCCCn1sc2ccccc2c1=O | > 125 | 1 (≈ 4.52 µM) | 3.9 (≈ 17.6 µM) | 3.9 (≈ 17.6 µM) | 2 (≈ 9.04 µM) | 3.9 (≈ 17.6 µM) | 1 (≈ 4.52 µM) | 3.9 (≈ 17.6 µM) | 2 (≈ 9.04 µM) | 3.9 (≈ 17.6 µM) | 2 (≈ 9.04 µM) | 2 (≈ 9.04 µM) | 3.9 (≈ 17.6 µM) | 7.8 (≈ 35.2 µM) | 3.9 (≈ 17.6 µM) | 2 (≈ 9.04 µM) | 15.6 (≈ 70.5 µM) | 2 (≈ 9.04 µM) | 2 (≈ 9.04 µM) | 0.5 (≈ 2.26 µM) | MIC (Staphylococcus aureus [18]): ≤ 0.25 mg/L; MIC (Staphylococcus aureus [19]): 2 mg/L (≈ 9.04 µM); MIC (Staphylococcus aureus [20]): 2 mg/L (≈ 9.04 µM); MIC (Staphylococcus aureus [21]): 3.9 mg/L (≈ 17.6 µM); Activity (Staphylococcus aureus [22]): Active; MIC (Staphylococcus aureus [23]): 3.9 mg/L (≈ 17.6 µM); MIC (Staphylococcus aureus [24]): 3.9 mg/L (≈ 17.6 µM); MIC (Staphylococcus aureus [25]): 7.8 mg/L (≈ 35.2 µM); MIC (Staphylococcus aureus [26]): 3.9 mg/L (≈ 17.6 µM); MIC [27]: 3.9 mg/L (≈ 17.6 µM); MIC (Staphylococcus aureus [28]): 3.9 mg/L (≈ 17.6 µM); MIC (Staphylococcus aureus [29]): 2 mg/L (≈ 9.04 µM); MIC (Staphylococcus aureus [30]): 1 mg/L (≈ 4.52 µM); MIC (Enterococcus faecalis [31]): 7.8 mg/L (≈ 35.2 µM); MIC (Staphylococcus aureus [32]): 0.5 mg/L (≈ 2.26 µM); MIC [33]: 2 mg/L (≈ 9.04 µM) |
| O=c1c2ccccc2sn1C1CCCCCCC1 | 15.6 (≈ 59.7 µM) | 1 (≈ 3.83 µM) | 7.8 (≈ 29.8 µM) | 7.8 (≈ 29.8 µM) | 2 (≈ 7.65 µM) | 7.8 (≈ 29.8 µM) | 2 (≈ 7.65 µM) | > 125 | 3.9 (≈ 14.9 µM) | 2 (≈ 7.65 µM) | 0.5 (≈ 1.91 µM) | 3.9 (≈ 14.9 µM) | 2 (≈ 7.65 µM) | 3.9 (≈ 14.9 µM) | 3.9 (≈ 14.9 µM) | 3.9 (≈ 14.9 µM) | 15.6 (≈ 59.7 µM) | 2 (≈ 7.65 µM) | 2 (≈ 7.65 µM) | 1 (≈ 3.83 µM) | MIC (Staphylococcus aureus [18]): 1 mg/L (≈ 3.83 µM); MIC (Staphylococcus aureus [19]): 3.9 mg/L (≈ 14.9 µM); MIC (Staphylococcus aureus [20]): 3.9 mg/L (≈ 14.9 µM); MIC (Staphylococcus aureus [21]): 2 mg/L (≈ 7.65 µM); MIC (Staphylococcus aureus [23]): 3.9 mg/L (≈ 14.9 µM); MIC (Staphylococcus aureus [24]): 7.8 mg/L (≈ 29.8 µM); MIC (Staphylococcus aureus [25]): 2 mg/L (≈ 7.65 µM); MIC (Staphylococcus aureus [26]): 7.8 mg/L (≈ 29.8 µM); MIC [27]: 3.9 mg/L (≈ 14.9 µM); MIC (Staphylococcus aureus [28]): > 125 mg/L; MIC (Staphylococcus aureus [29]): 2 mg/L (≈ 7.65 µM); MIC (Staphylococcus aureus [30]): > 125 mg/L; MIC (Enterococcus faecalis [31]): 15.6 mg/L (≈ 59.7 µM); MIC (Staphylococcus aureus [32]): 3.9 mg/L (≈ 14.9 µM); MIC [33]: 3.9 mg/L (≈ 14.9 µM) |
